# Assay results reported in the EternaBench riboswitch data.
# Tested on: MS2 coat protein
# Experiment: apparent Kd, MS2 coat protein; higher = weaker binding; RNA-MaP array; FMN 200 µM where present
# In short: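 The apparent Kd is the median of filtered binding-curve fits, one per cluster, to green signal normalised to red-channel RNA signal and control-cluster median Fmax. The clusters were on Illumina sequencing chips, and stalled E. coli RNA polymerase had transcribed the designs on them. Titration used SNAP-549-labelled MS2 coat protein from 0.7 or 1.5 nM, doubling to 3 µM, without and then with constant ligand, in 100 mM Tris-HCl pH 7.5, 80 mM KCl, 4 mM MgCl2, BSA, DTT, yeast tRNA and Tween-20.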
# [1] = designed as: ON switch for flavin mononucleotide, no ligand
# [2] = ligand present: flavin mononucleotide, designed as: ON switch for flavin mononucleotide
# [3] = designed as: OFF switch for flavin mononucleotide, no ligand
# [4] = ligand present: flavin mononucleotide, designed as: OFF switch for flavin mononucleotide
Sequence,apparent Kd [1] [nM],apparent Kd [2] [nM],apparent Kd [3] [nM],apparent Kd [4] [nM]
AAAAAAAAAAGGCAGGAUAUUCAAAAAAAAACAUGAGGAUCACCCAUGUAAAAAAAAAAAAAAUGGAAGAAGGGCCAAAAAAAAAA,21.1,22.5,–,–
AAAAAAAAAGUAGAGGAUAUCCGAGUGGUAACAUGAGGAUCACCCAUGUGAAGAAAGGAACAUGAGGAGAAGGCUACAAAAAAAAA,46.6,16.6,–,–
AAAAAAAAUGUGUAGGAUAUCAGUAAAAAUACAUGAGGAUCACCCAUGUUCAAAAAAAAAAAAACUGAGAAGGACACGGAUGGUCC,120,55.9,–,–
AAAAAACAUGAGGAUCACCCAUGUAAAAAAAUGGGAGGAUAUACAAAAACAAAAAAAAAAGUAGAAGGCCUGAAAA,387,63.8,–,–
AAAAAACAUGAGGAUCACCCAUGUCAAAAGACGUGAGGAUAUGUACAGACUUCGGUCUGUACAGAAGGCACGAAAA,25.4,21.2,–,–
AAAAAACAUGAGGAUCACCCAUGUCAGGAUAUCGUGCAGAAAAAAAAAAAAAACUGCACGAGAAGGGACAUGAA,–,–,236,192
AAAAAACAUGAGGAUCACCCAUGUCUUUUGACAUGAGGAUAUGUACAGACUUCGGUCUGUACAGAAGGCAUGUCUU,41.4,17.1,–,–
AAAAAACAUGAGGAUCACCCAUGUGAGGAUAUCGGAAAAAAAAAAAAAAAAAAAAAAACGAGAAGGCACAAAAA,–,–,60.8,71.7
AAAAAACAUGAGGAUCACCCAUGUGAGGAUAUGUAUAUCCCUAAAAAAGUGUGGGACUACAGAAGGCACUUGGA,–,–,79.7,207
AAAAAGCGAGGAUAUACAUGAGGAUCACCCAUGUCAAACGGUAAGACCGCAGGAAAAAGUAGAAGGCGCAAAAA,–,–,61.5,98.5
AAAAAGCGAGGAUAUACAUGAGGAUCACCCAUGUGAAAGUCGAAAAAAAAGACAAAAAGUAGAAGGCGCAAAAA,–,–,23.2,26.7
AAAAAGCUAGGAUAUACAUGAAAAAAAAAAAAGUAAAAAAAACAUGAGGAUCACCCAUGUAGAAGGAGCAAAAA,–,–,44,39.5
AAAAAGUCAGGAUAUACAAAAGUGCGAAAGCACAAAAGGAAACAUGAGGAUCACCCAUGUAGAAGGGACAAGAA,–,–,32.6,27.5
AAAAAGUCAGGAUAUGGAAAAAAAAAAAAAAAAAAAAAAAACCAGAAGGGACAUGAGGAUCACCCAUGUAAAAA,–,–,71.5,43.8
AAAAAGUGAGGAUAUACGCUGUGGAGUAGACACAACCAGACGUAGAAGGCACAUGAGGAUCACCCAUGUCCAAA,–,–,24.9,51.9
AAAACAUACCGAGGAUAUUCAUAUAAUAAAUAAACAUGAGGAUCACCCAUGUGGCAAAAGCCUAGGGAGAAGGCGGAAUGCUAA,36,22.4,–,–
AAAACAUGAGGAUCACCCAUGUAAAGAUCGGUCGAUCAAGGUGAGGAUAUACAAUAAUUGAUGGAGUAGAAGGCACUGGGUUGA,227,127,–,–
AAAACAUGAGGAUCACCCAUGUAAAGAUCGGUCGAUGAAGGUGAGGAUAUACAAAACUUUAUGGAGUAGAAGGCACUGGGUUGA,185,69.8,–,–
AAAACAUGAGGAUCACCCAUGUAAAGAUCGGUUAAUUGUUGUGAGGAUAUACUAAAUUUUAGGUUGUAGAAGGCACUGGGUACA,43.1,54.9,–,–

Sequence,apparent Kd [1] [nM],apparent Kd [2] [nM],apparent Kd [3] [nM],apparent Kd [4] [nM]
AAAACAUGAGGAUCACCCAUGUAAUGAUCGGUUGAUGAAAGUGAGGAUAUACAAAAUUUUAUGGAGUAGAAGGCACUGGGUUCA,31.4,31.9,–,–
AAAAGACAUGAGGAUCACCCAUGUAAAAACAUAGGAGGAUAUGUCAUGAAAAAAGACUUGACAGAAGGCCUUUGUC,164,65.4,–,–
AAAAGACAUGAGGAUCACCCAUGUAAAAACAUAGGAGGAUAUGUCUGGAAACUAGACUGGACAGAAGGCCUUUGUC,33.3,25,–,–
AAAAGACAUGAGGAUCACCCAUGUUAGGAUAUCGUGCAGAAAAAAAAAAAAAACUGCACGAGAAGGAACAAGGA,–,–,73.5,88.5
AAAAGCUCAGGAUAUACGGUCUGUUGUUGAAAAAGUAAAAAACAUGAGGAUCACCCAUGUAGAAGGGAGCGAAA,–,–,67.3,159
AAAAGGUUAGGAUAUGCCCGCCGGGUGGGAAGGCCGGGUGGGUAGAAGGGACAUGAGGAUCACCCAUGUAUAAA,–,–,47,19.9
AAAAUACAUGAGGAUCACCCAUGUUAGGAUAUCCAAGGUCUGACCCUCAGGGUCAGAAGGAGAAGGGAUGUGGU,–,–,56.7,67.7
AAAAUAGCAGGAUAUACAUGAGGAUCACCCAUGUUUAUUGGGCACUUGCUGACGUCGUGUAGAAGGGUUACGAC,–,–,20.5,18.8
AAAAUCUAUUGAGGAUAUUCAAACACUACAUACGGAGAAGGCAAACAAUCAUGAGGACAUGAGGAUCACCCAUGUUGUGACCAU,25.5,19.4,–,–
AAACACGGACAUGAGGAUCACCCAUGUGGCGAAAGCCUUGGGAGAAGGAUAAAUAUAUAAUAAAAUUAGGAUAUUCAUACCGUG,306,104,–,–
AAACACGGACAUGAGGAUCACCCAUGUGGCGAAAGCCUUGGGAGAAGGCCGAUUGCAAAGCAAUCGGAGGAUAUUCAUACCGUG,1250,57,–,–
AAACCACAUGAGGAUCACCCAUGUCAUAACCGUAGGGAGAAGAGAAGGGUGAGGGUGUAGCCUGCACAGGAUAUCUAGUGCCUC,228,174,–,–
AAACCGUAAAUGCGGGCAUGUACACAGGAUAUCCCGUGACAUGAGGAUCACCCAUGUAACACAUUGGAGAAGGGUGUUCACGUA,177,19.6,–,–
AAAGACUAAGGAUAUACAUGAGGAUCACCCAUGUCUACCCACAUGCUGGUAUCAACCUGUAGAAGGUAGUUCAA,–,–,27.8,85.9
AAAGAGCGAGGAUAUACGUAUCGGUGCGGCCAGCCGAUGUGACAUGAGGAUCACCCAUGUAGAAGGCGCAGAAA,–,–,26.9,35.4
AAAGAUGGAGGAUAUACAUGAGGAUCACCCAUGUAGAAAAAAAAUUGGGAAAAAGAAAGUAGAAGGCCAAAAAA,–,–,41,91.1
AAAGCACAUGAGGAUCACCCAUGUGGAAAUAACACAGGAUAUCUGGCCUAAGCUUAGGCGAGAGAAGGGUGACCUA,88.9,223,–,–
AAAGCUCAGAUAGGAUAUAUAGGAUAACUUAAGACCUAACAUGAGGAUCACCCAUGUGAUUAUUCGUAGAAGGAUCAUUGAACC,195,209,–,–
AAAGGCCAAGGAUAUACAUGAGGAUCACCCAUGUCGAGUCCCGGGCAUGUAAGUUGGUGUAGAAGGUGGAAGAA,–,–,13.4,13.5

Sequence,apparent Kd [1] [nM],apparent Kd [2] [nM],apparent Kd [3] [nM],apparent Kd [4] [nM]
AAAGUACAUGAGGAUCACCCAUGUUGAAAAAAUCGAGGAUAUGCGAAAAAAAAAAAAAAAGCAGAAGGUGAAAAAA,49,42.4,–,–
AAAGUAGGAGGAUAUACAUAGAUACAGAUACAUGUAGACGUACAUGAGGAUCACCCAUGUAGAAGGCCUAUGUA,–,–,65.9,212
AAAGUCGGAAGAUAAUAAUGAAUACAUGAGGAUCACCCAUGUAAGGAUAUGCAGUGGAAUACACUGCAGAAGGUACAAACCGAC,–,–,14.7,19.8
AAAUAAACUACCAUAAUAUCCUCACAUGAGGAUCACCCAUGUCAGGAUAUUUGUCCUAAAAGGACAGAGAAGGGACGUGGUAGA,–,–,5.43,11.1
AAAUAAUUGUCAGGAUAUGGCAUGUAGACGAUGCCAGAAGGGACAUGAGGAUCACCCAUGUUGCUCAACACUGGGAGACGUAAG,–,–,133,273
AAAUAGCAUGAGGAUAUUGGACUGGAUUCAGUACGAGAAGGCAUGACAUGAGGAUCACCCAUGUUGUGUUGGGA,–,–,19.7,44.8
AAAUCAGCAGGAUAUGCGAUGUUGUGCUAGAUAGCGGGACCACAUGAGGAUCACCCAUGUAGAAGGGCUGGAUA,–,–,57.5,29.5
AAAUCGGCAGGAUAUACAUGAGGAUCACCCAUGUAAAUUUUUCGUUUAACUUGAAUGUGUAGAAGGGCCAUAAA,–,–,25.6,27.1
AAAUUACAUGAGGAUCACCCAUGUUUAAAAAAUAUAGGAUAUGUAAAAAAAAAAAAAAAAACAGAAGGGUAAAAAA,44.8,42,–,–
AAAUUGCUAGAGGAUAUCGGAUAGGAUUUAUUGCGAGAAGGCUGGACAUGAGGAUCACCCAUGUUCUGUUGGGA,–,–,23.9,36.6
AAAUUGUCAGGAUAUCCAGCUAUACGAAAUAUGUAUACACGGGAGAAGGGACAUGAGGAUCACCCAUGUUUGAA,–,–,36.8,45.9
AAAUUUAACGAAGGAUAUACUAACAUGAGGAUCACCCAUGUGUGCUUUGUGUUGCUGAAAUUCGGGUAGAAGGUCGUAUACAUA,–,–,82.8,118
AACAAUCUAUCUGAGGAUAUCAUGUCAAAGACAUGAGGAUCACCCAUGUACCAGGAAACUGGAUAUGAGAAGGCAGAUAGAUUGA,199,22.8,–,–
AACACACAUGAGGAUCACCCAUGUGAGGAUAUCAUGCUUCGUAGUAAACUACGAAGUGUGAGAAGGCACAUGUU,–,–,62.4,193
AACAGUACAGGAUAUACAUGAGGAUCACCCAUGUGAGAUUUAAGUGGCGUACCACAAAGUAGAAGGGUACUGGA,–,–,38,187
AACAGUACAGGAUAUACAUGAGGAUCACCCAUGUGAUAAUUAAGUGGCGUACCACAAAGUAGAAGGGUACUGGA,–,–,37.9,153
AACAUGUGAGGAUAUGUCACAUGGCUCUUCGGAGCAAGAUGACAGAAGGCACAUGAGGAUCACCCAUGUGCAUC,–,–,13.8,22.6
AACGUCUUAGGAUAUACACUGGGACUUGCCAUGUGGGCCCUACAUGAGGAUCACCCAUGUAGAAGGAAGACAUG,–,–,19.6,14
